From ChEMBL document CHEMBL2331481, “Chemotherapy of leishmaniasis part X: synthesis and bioevaluation of novel terpenyl heterocycles” (Bioorg Med Chem Lett, 2013)
pIC50: −log10 of the molar value.

Tests used:
Leishmania donovani [1] = test: Antileishmanial activity against Leishmania donovani amastigote infected in mouse J774A.1 cells after 72 hrs by luciferase reporter gene assay; type: functional, organism-based; conditions: J774.A1, 72 h
In short: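 Macrophages seeded at 4×10^4 cells/well in RPMI-1640 + 10% FCS, 37 °C CO2, 24 h; then infected with stationary-phase luciferase-expressing promastigotes (4×10^5/well), which transform to amastigotes. Compounds at 2-fold dilutions, 7 points from 40 µM, 72 h. Read-out: luminescence after Steady Glo in PBS. IC50 by nonlinear regression of concentration-response, four-parameter Hill equation.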

[2] = Selectivity index, ratio of CC50 for human KB cells to IC50 for Leishmania donovani amastigote infected in mouse J774A.1 cells; type: functional
In short: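 SI computed as CC50 in KB cells (MTT, 72 h) divided by IC50 against amastigotes in luciferase-reporter infected J774A.1 macrophages (72 h).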

Leishmania donovani [3] = test: Leishmanicidal activity against Leishmania donovani MHOM/IN/80/Dd8 infected in golden hamster at 50 mg/kg, ip for 5 consecutive days measured on day 7 of last drug administration by Giemsa staining method; type: functional; conditions: MHOM/IN/80/Dd8, ip, 168 h, route intraperitoneal
In short: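 Inbred hamsters of either sex, 40-45 g, infected intracardially with 1×10^7 amastigotes; infection establishes in 15-20 days. Only animals with +1 infection (5-15 amastigotes/100 spleen nuclei) on pre-treatment spleen biopsy were used, randomized by parasite burden, 5-6 per group. i.p. dosing began 2 days after biopsy. Giemsa amastigote counts; PI = 100 − [ANAT×100/(INAT×TIUC)].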

[4] = Cytotoxicity against human KB cells after 72 hrs by MTT assay; type: cell-based
In short: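 Exponentially growing cells at 1×10^5/well, 72 h at 37 °C, humidified CO2, with compounds at 3-fold dilutions, 7 points from 400 µM. Compounds dissolved in DMSO, diluted in complete medium. DMSO vehicle wells; podophyllotoxin reference. MTT (5 mg/ml in PBS) 2 h at 37 °C, formazan dissolved in DMSO, absorbance 544 nm. CC50 is the concentration giving 50% viability loss versus medium-only cells, estimated per Huber and Koella.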

pIC50 (Leishmania donovani [1]) | Compound | also measured
< 4.70 | COc1ccc(C2CC(/C=C/C3C(C)=CCCC3(C)C)=NN2c2ccccc2)cc1OC (stereo not drawn) | –
< 4.70 | CC1=C(/C=C/C2=NN(c3ccccc3)C(c3ccccc3[N+](=O)[O-])C2)C(C)(C)CCC1 (stereo not drawn) | –
< 4.40 | CC1=C(/C=C/C2=NN(c3ccccc3)C(c3ccc(F)cc3)C2)C(C)(C)CCC1 (stereo not drawn) | –
< 4.70 | COc1cc(C2CC(/C=C/C3C(C)=CCCC3(C)C)=NN2c2ccccc2)cc(OC)c1OC (stereo not drawn) | –
– | CCCCCCCCCCCCCCCCOP(=O)([O-])OCC[N+](C)(C)C [MILTEFOSINE] | Ratio CC50/IC50 [2]: 0.26; inhibition in vivo at 50 mg/kg (Leishmania donovani [3]): 95.3%
< 4.70 | CC1=CCCC(C)(C)C1/C=C/C1=NN(c2ccccc2)C(c2ccccc2[N+](=O)[O-])C1 (stereo not drawn) | –
< 4.40 | CC1=CCCC(C)(C)C1/C=C/C1=NN(c2ccccc2)C(c2ccc([N+](=O)[O-])cc2)C1 (stereo not drawn) | –
< 4.70 | COc1cc(C2CC(/C=C/C3=C(C)CCCC3(C)C)=NN2c2ccccc2)cc(OC)c1OC (stereo not drawn) | –
< 4.40 | CC1=CCCC(C)(C)C1/C=C/c1cc(-c2ccc([N+](=O)[O-])cc2)n(-c2ccccc2)n1 (stereo not drawn) | –
< 4.40 | CC1=CCCC(C)(C)C1/C=C/C1=NN(c2ccccc2)C(c2ccc(F)cc2)C1 (stereo not drawn) | –
< 4.40 | CC1=C(/C=C/C2=NN(c3ccccc3)C(c3ccc(OCc4ccccc4)cc3)C2)C(C)(C)CCC1 (stereo not drawn) | –
< 4.40 | CC1=CCCC(C)(C)C1/C=C/c1cc(-c2ccc(F)cc2)n(-c2ccccc2)n1 (stereo not drawn) | –
< 4.40 | CC1=CCCC(C)(C)C1/C=C/c1cc(-c2ccccc2[N+](=O)[O-])n(-c2ccccc2)n1 (stereo not drawn) | –
< 4.40 | COc1cc(-c2cc(/C=C/C3C(C)=CCCC3(C)C)nn2-c2ccccc2)cc(OC)c1OC (stereo not drawn) | –
< 4.70 | COc1ccc(-c2cc(/C=C/C3C(C)=CCCC3(C)C)nn2-c2ccccc2)cc1OC (stereo not drawn) | –
4.77 | CC1=C(/C=C/C2=NN(c3ccccc3)C(c3cccc([N+](=O)[O-])c3)C2)C(C)(C)CCC1 (stereo not drawn) | CC50 at 72 h [4]: 279 µM; Ratio CC50/IC50 [2]: 16.48; inhibition in vivo at 50 mg/kg (Leishmania donovani [3]): 7.13%
< 4.70 | CC1=C(/C=C/C2=NN(c3ccccc3)C(c3ccc(Cl)cc3)C2)C(C)(C)CCC1 (stereo not drawn) | –
< 4.40 | CC1=C(/C=C/C2=NN(c3ccccc3)C(c3ccc([N+](=O)[O-])cc3)C2)C(C)(C)CCC1 (stereo not drawn) | –
5.13 | COc1ccc(C2CC(/C=C/C3=C(C)CCCC3(C)C)=NN2c2ccccc2)cc1OC (stereo not drawn) | CC50 at 72 h [4]: 221 µM; Ratio CC50/IC50 [2]: 29.46; inhibition in vivo at 50 mg/kg (Leishmania donovani [3]): 80.8%
< 4.70 | CC1=C(/C=C/C2=NN(c3ccccc3)C(c3ccccc3Cl)C2)C(C)(C)CCC1 (stereo not drawn) | –
< 4.40 | CC1=C(/C=C/C2=NN(c3ccccc3)C(c3cccc(Cl)c3)C2)C(C)(C)CCC1 (stereo not drawn) | –
